From ChEMBL document CHEMBL3352115, “Discovery of APD334: Design of a Clinical Stage Functional Antagonist of the Sphingosine-1-phosphate-1 Receptor” (ACS Med Chem Lett, 2014)
Active and inactive are the calls of the source. The rule behind the calls is not given here.

What was measured:
[1] = Activation of Inward rectifier potassium channel in human atrial myocytes; type: cell-based; conditions: Cardiac atrium
Procedure, shortened: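 In vitro activation of the inward-rectifying potassium channel (IKACh) in human atrial myocytes, run alongside S1P as reference agonist; potency expressed as EC50.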

[2] = target: T1, Sphingosine 1-phosphate receptor 1 (Homo sapiens, UniProt P21453); experiment: Agonist activity at human S1P1 receptor assessed as cAMP accumulation by HTRF assay; type: functional
Procedure, shortened: (§1)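 HTRF cyclase (cAMP) functional assay at S1P1 of each species; EC50 taken as mean of three or more replicates; efficacy given as % agonism relative to S1P.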

[3] = Half life in rat liver microsomes; type: ADME
Procedure, shortened: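 Stability on incubation with liver microsomes of each species; half-life reported.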

[4] = target: T1, Sphingosine 1-phosphate receptor 1; experiment: Agonist activity at human S1P1 receptor assessed as cAMP accumulation by HTRF assay relative to S1P; type: functional; procedure, shortened: as §1
Rattus norvegicus [5] = experiment: Reduction in ankle diameter in Lewis rat collagen-induced arthritis model at 1 mg/kg, po qd measured on day 17 (reference value: +/- inches); type: functional
Procedure, shortened: (§2)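 Female Lewis rats with collagen-induced arthritis, prophylactic daily oral dosing; ankle diameter (inches) and body weight recorded at day 17 end point; mean ± SEM.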

Rattus norvegicus [6] = experiment: Induction of body weight regain in Lewis rat collagen-induced arthritis model at 1 mg/kg, po qd measured on day 17 (reference value: 160.3 +/- 2.3 g); type: functional
Mus musculus = experiment: Reduction in disease severity in C57Bl/6 mouse experimental autoimmune encephalomyelitis model of multiple sclerosis at 1 mg/kg dosed once daily beginning on day 18 and continued to day 37; type: functional, organism-based; set-up: dose 1 mg/kg
Procedure, shortened: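 Female C57Bl/6 mice with MOG35–55-induced EAE; once-daily treatment started day 18 after severe disease onset and continued to day 37; vehicle 0.5% methylcellulose; clinical scoring.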

Rattus norvegicus [7] = experiment: Reduction in ankle diameter in Lewis rat collagen-induced arthritis model at 0.075 mg/kg, po qd measured on day 17 (reference value: +/- inches); type: functional; procedure, shortened: as §2
Rattus norvegicus [8] = experiment: Induction of body weight regain in Lewis rat collagen-induced arthritis model at 0.075 mg/kg, po qd measured on day 17 (reference value: 160.3 +/- 2.3 g); type: functional

T1 sequence (P21453 whole entry): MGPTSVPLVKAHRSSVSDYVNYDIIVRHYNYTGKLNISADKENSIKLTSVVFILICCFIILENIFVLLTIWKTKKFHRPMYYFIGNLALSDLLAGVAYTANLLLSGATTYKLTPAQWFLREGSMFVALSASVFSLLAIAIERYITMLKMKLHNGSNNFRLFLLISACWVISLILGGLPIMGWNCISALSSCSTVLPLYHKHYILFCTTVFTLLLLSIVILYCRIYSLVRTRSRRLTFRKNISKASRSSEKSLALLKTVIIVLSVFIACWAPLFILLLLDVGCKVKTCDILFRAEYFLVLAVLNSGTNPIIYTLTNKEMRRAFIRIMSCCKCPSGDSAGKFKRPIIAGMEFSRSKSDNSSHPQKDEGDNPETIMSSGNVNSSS

CCCCCCCCCCCCC/C=C/[C@@H](O)[C@@H](N)COP(=O)(O)O
EC50 [1]: 2.1 nM | EC50 [2]: 0.062 nM

O=C(O)C[C@@H]1CCc2c1[nH]c1ccc(OCc3ccc(C4CCCC4)c(C(F)(F)F)c3)cc21
half-life [3]: 9 min | Emax [4]: 103% | EC50 [2]: 0.09 nM

N#Cc1cc(COc2ccc3[nH]c4c(c3c2)CCC4CC(=O)O)ccc1OC(F)(F)F (racemic)
Emax [4]: 109% | EC50 [2]: 1.7 nM

COc1ccc(COc2ccc3[nH]c4c(c3c2)CCC4CC(=O)O)cc1C#N (racemic)
Emax [4]: 136% | EC50 [2]: 120 nM

N#Cc1ccc(COc2ccc3[nH]c4c(c3c2)CCC4CC(=O)O)cc1C(F)(F)F (racemic)
Emax [4]: 104% | EC50 [2]: 141 nM

O=C(O)CC1CCc2c1[nH]c1ccc(OCc3ccc(Cl)c(C(F)(F)F)c3)cc21 (racemic)
Emax [4]: 117% | EC50 [2]: 159 nM

N#Cc1cc(COc2ccc3[nH]c4c(c3c2)CCC4CC(=O)O)ccc1C1CCCCC1 (racemic)
Emax [4]: 98% | EC50 [2]: 0.087 nM

O=C(O)CC1CCc2c1[nH]c1ccc(OCc3ccc(C4CCCCC4)c(C(F)(F)F)c3)cc21 (racemic)
Emax [4]: 96% | EC50 [2]: 0.077 nM

O=C(O)CC1CCc2c1[nH]c1ccc(OCc3ccc(C4CCCC4)c(C(F)(F)F)c3)cc21 (racemic)
Emax [4]: 104% | EC50 [2]: 0.073 nM

O=C(O)CC1CCc2c1[nH]c1ccc(OCc3ccc(C4CCC4)c(C(F)(F)F)c3)cc21 (racemic)
Emax [4]: 109% | EC50 [2]: 0.45 nM

O=C(O)CC1CCc2c1[nH]c1ccc(OCc3ccc(C4CC4)c(C(F)(F)F)c3)cc21 (racemic)
Emax [4]: 118% | EC50 [2]: 3.68 nM

CCCc1ccc(COc2ccc3[nH]c4c(c3c2)CCC4CC(=O)O)cc1C(F)(F)F (racemic)
Emax [4]: 107% | EC50 [2]: 0.49 nM

CC(C)(C)Cc1ccc(COc2ccc3[nH]c4c(c3c2)CCC4CC(=O)O)cc1C(F)(F)F (racemic)
Emax [4]: 112% | EC50 [2]: 55.8 nM

CC(C)Cc1ccc(COc2ccc3[nH]c4c(c3c2)CCC4CC(=O)O)cc1C(F)(F)F (racemic)
Emax [4]: 103% | EC50 [2]: 0.44 nM

O=C(O)CC1CCc2c1[nH]c1ccc(OCc3ccc(CC4CCCCC4)c(C(F)(F)F)c3)cc21 (racemic)
Emax [4]: 111% | EC50 [2]: 4.58 nM

N#Cc1cc(COc2ccc3[nH]c4c(c3c2)CCC4CC(=O)O)cc(OC(F)(F)F)c1 (racemic)
Emax [4]: 90%

O=C(O)CC1CCc2c1[nH]c1ccc(OCc3cc(C(F)(F)F)cc(C(F)(F)F)c3)cc21 (racemic)
Emax [4]: 98%

CCCCCCCCc1ccc(CCC(N)(CO)CO)cc1 [FINGOLIMOD]
Activity (Rattus norvegicus [5]): 0.2694 inches | Activity (Rattus norvegicus [6]): 181.9 g | Activity (Mus musculus): Active

CN(Cc1cnc2nc(N)nc(N)c2n1)c1ccc(C(=O)N[C@@H](CCC(=O)O)C(=O)O)cc1 [METHOTREXATE]
Activity (Rattus norvegicus [7]): 0.2795 inches | Activity (Rattus norvegicus [8]): 181.7 g
